UPR CHOP act: activators of apoptotic arm of unfolded protein response (CHOP); CHO-CHOP luciferase reporter, UPR activation, luminescence; percent of tunicamycin response over DMSO baseline; activation, % at 10 µM; 0.34% of 330,000 active; AID 449763;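 active means at 10 µM dose, activation of 40% or more, normalized to positive control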;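 further: 100% = tunicamycin at 10 µg/mL and 0% = DMSO alone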
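Assay system: CHO cells with stable CHOP pathway luciferase reporter; Buffer or medium: F12 plus 10% serum; Times: 16-18 h cell attachment, then 6 h compound exposure, 37 °C; Signal: luciferase luminescence; Read-out basis: percent activation relative to tunicamycin control; Control set: tunicamycin high control, DMSO low control.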
NOD2-RIPK2 inh: NOD2-RIPK2 protein interaction inhibition; CHO BLA complementation NOD2-RIPK2, CCF4 ratio; inhibition, % at 4.98 µM; 0.38% of 360,000 active; O43353; in the data active means inhibition above about 21%;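 further: 0% = vehicle only and 100% = reference blocker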
CHOP inh: blocks CHOP induction under ER stress; AID 2732; CHO-K1 CHOP-promoter luciferase, tunicamycin-induced, 15-18 h; 3.8% of 220,000 active; inhibition, % at 10 µM;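 active means compounds that reduced the stress-induced luciferase reporter signal by more than about 70% of percent inhibition, limit read from the data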;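 further: 0% = tunicamycin plus vehicle and 100% = wells without tunicamycin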
UPR XBP1 act: activators of adaptive arm of unfolded protein response (XBP1); activation, % at 20 µM; 0.33% of 330,000 active; CHO-XBP1 luciferase reporter, IRE1-XBP1 UPR activation, luminescence; percent of tunicamycin response, DMSO as zero;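 active means versus positive control, 20 µM dose yields 30% or more activation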;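 further: 100% = tunicamycin at 10 µg/mL and 0% = DMSO only wells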
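Material: CHO cell line with stable XBP1 luciferase reporter; buffer or medium: F12 medium containing 10% fetal bovine serum; compound: single point, 20 µM final compound, 1% DMSO; incubation: 6 h treatment, 37 °C; measured by: glow luminescence from Steady-Glo reagent; evaluation: activation, % of tunicamycin; control set: tunicamycin high, DMSO low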
TLR4-MyD88 BLA: TLR4-MyD88 interaction inhibition in cells. O00206+Q99836. HeLa CL3-4 TLR4/MyD88 BLA complementation, FRET ratio. inhibition, % at 8.4 µM. 0.18% of 200,000 active. AID 861; in the data active means inhibition above about 25%;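 further: 0% = vehicle and 100% = reference inhibitor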
TLR9-MyD88 inh: inhibitors of human TLR9-MyD88 binding. Q9NR96+Q99836. CHO BLA complementation TLR9-MyD88, CCF4 FRET ratio. inhibition, % at 4.98 µM. 0.21% of 340,000 active;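 active means inhibition above the mean over all tested compounds plus 3 SD, cut at about 21% in these data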;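 further: 0% = DMSO only wells and 100% = clavulanate BLA inhibitor control wells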
TLR4 MyD88 cnf: confirmation of human TLR4-MyD88 binding inhibitors | HeLa CL3-4 BLA complementation, CCF4 FRET ratio | shares compounds with TLR4-MyD88 BLA | AID 941 | 50% of 350 active | inhibition, % at 8.4 µM;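 active means mean inhibition across three repeat runs above about 25% carried over from the earlier screen, limit read from the data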;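 further: plate controls were DMSO only for no effect and clavulanic acid blocking BLA at full dose for full effect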
BLA inh HeLa: counter-screen for TLR4-MyD88 inhibitors: beta-lactamase reporter inhibitors; inhibition, % at 8.4 µM; shares compounds with TLR4-MyD88 BLA; 63% of 350 active; HeLa BLA reporter, CCF4 FRET ratio;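 active means mean inhibition over three repeats above about 26% taken from the earlier screen, limit read from the data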;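 further: HeLa cells stably expressing beta-lactamase reporter as counterscreen for TLR4-MyD88 inhibitors; 0% = DMSO and 100% = clavulanic acid full inhibition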
Active calls of the source: *. Only a selection was taken, and hits are over-represented in it overall.

Results for COc1ccc(N=Cc2c(O)n(CC3CCCO3)c(=O)[nH]c2=O)cc1 (centres undefined) ?
UPR CHOP act: -1; NOD2-RIPK2 inh: -13; CHOP inh: -14; UPR XBP1 act: -1; TLR4-MyD88 BLA: -18; TLR9-MyD88 inh: 2

Results for CCCCCn1c(=O)c(C(=O)Nc2ccccn2)c(O)c2ccccc21 ?
UPR CHOP act: 15; NOD2-RIPK2 inh: -4; UPR XBP1 act: -2; TLR9-MyD88 inh: 1

Results for COC(=O)C1=C(c2ccc(-c3ccccc3)c(F)c2)C[C@@H]2CC[C@H]1N2C(=O)NCc1ccco1 ?
UPR CHOP act: -2; NOD2-RIPK2 inh: 12; UPR XBP1 act: 0; TLR9-MyD88 inh: -12

How did Cc1cc2c(C(F)(F)F)cc(=O)oc2c2c1NCCC2 do in these assays?
UPR CHOP act: 2; NOD2-RIPK2 inh: 20; CHOP inh: 56; UPR XBP1 act: -1; TLR4-MyD88 BLA: 31*; TLR9-MyD88 inh: 15; TLR4 MyD88 cnf: 54*; BLA inh HeLa: 55*

What do the screens show for `O=C1NC(=O)C(=Cc2ccc(-c3ccccc3[N+](=O)[O-])o2)C(=O)N1`?
UPR CHOP act: 0; NOD2-RIPK2 inh: -7; CHOP inh: 95*; UPR XBP1 act: -3; TLR9-MyD88 inh: 1

How did COc1ccc(N=Cc2c(O)n(Cc3cccs3)c(=O)[nH]c2=O)cc1 do in these assays?
UPR CHOP act: 1; NOD2-RIPK2 inh: -4; CHOP inh: 81*; UPR XBP1 act: 3; TLR4-MyD88 BLA: 8; TLR9-MyD88 inh: 2

What do the screens show for `NC(=O)Nc1ccc(C(=O)OCC(=O)Nc2ccc(Cl)cc2C(=O)c2ccccc2)cc1`?
UPR CHOP act: 0; NOD2-RIPK2 inh: 2; CHOP inh: 76*; UPR XBP1 act: 1; TLR4-MyD88 BLA: -6; TLR9-MyD88 inh: 0

Results for O=C1/C(=C/c2ccccc2)C[C@@]2(O)[C@H]3Cc4ccc(O)c5c4[C@@]2(CCN3CC2CC2)C1O5 (some centres undefined) ?
UPR CHOP act: 27; NOD2-RIPK2 inh: 35*; UPR XBP1 act: -9; TLR9-MyD88 inh: 7

Results for C=CCn1c(O)c(C=Nc2ccc(N(CC)CC)cc2)c(=O)[nH]c1=O ?
UPR CHOP act: 0; NOD2-RIPK2 inh: -9; CHOP inh: 71*; UPR XBP1 act: 2; TLR4-MyD88 BLA: -5; TLR9-MyD88 inh: 2

Results for COc1ccc(C(=O)C2CCCN(CC3CCCCC3)C2)cc1OC (centres undefined) ?
NOD2-RIPK2 inh: 0

How did Cc1ccc2c(c1)CC1(CN2C)C(=O)NC(=O)N(CCc2ccccc2)C1=O (centres undefined) do in these assays?
UPR CHOP act: -1; NOD2-RIPK2 inh: -9; CHOP inh: 91*; UPR XBP1 act: 0; TLR4-MyD88 BLA: 5; TLR9-MyD88 inh: -1

Results for O=c1[nH]c(=O)n(CCC2=CCCCC2)c(O)c1/C=N/Nc1cccc2ccccc12 ?
UPR CHOP act: -1; NOD2-RIPK2 inh: -19; CHOP inh: 71*; UPR XBP1 act: -2; TLR9-MyD88 inh: -11

How did CCN1C(=O)C(=Cc2cc(C)n(C3CC3)c2C)C(=O)N(CC)C1=S do in these assays?
UPR CHOP act: 1; NOD2-RIPK2 inh: -5; CHOP inh: 9; UPR XBP1 act: 1; TLR4-MyD88 BLA: 8; TLR9-MyD88 inh: -11

Results for CP(=O)(O)C1=CCNCC1 ?
CHOP inh: 1

What do the screens show for `C=CCNC(=O)c1c(N)n(Cc2ccco2)c2nc3ccccc3nc12`?
UPR CHOP act: 0; NOD2-RIPK2 inh: -14; CHOP inh: 77*; UPR XBP1 act: -3; TLR4-MyD88 BLA: -12; TLR9-MyD88 inh: -10

How did COc1ccc(-n2nnnc2C(c2cccc3ccccc23)N2CCC3(CC2)C(=O)NCN3c2ccccc2)cc1 (centres undefined) do in these assays?
NOD2-RIPK2 inh: -8

Results for Cc1cc(C(=O)OC(C)C(=O)Nc2ccccc2)c(C)n1C1CC1 (centres undefined) ?
NOD2-RIPK2 inh: -15; TLR9-MyD88 inh: -1

Results for NC(=NCCC[C@H](N)C(=O)O)N[N+](=O)[O-] ?
CHOP inh: 0

What do the screens show for `CCOc1ccc(N=Cc2c(O)n(CCc3ccc(OC)c(OC)c3)c(=O)[nH]c2=O)cc1`?
UPR CHOP act: 1; NOD2-RIPK2 inh: 4; CHOP inh: 90*; UPR XBP1 act: -6; TLR9-MyD88 inh: 5

How did C=CCn1c(O)c(C=Nc2ccc(F)cc2)c(=O)[nH]c1=O do in these assays?
UPR CHOP act: 0; NOD2-RIPK2 inh: 0; UPR XBP1 act: -3; TLR9-MyD88 inh: -28

How did O=P(O)(O)C(Cl)(Cl)P(=O)(O)O do in these assays?
CHOP inh: 2

What do the screens show for `CC1(C)OC(c2ccccc2)=C/C(=C/C=C2C(=O)NC(=S)NC2=O)O1`?
UPR CHOP act: 0; CHOP inh: 52; UPR XBP1 act: -1; TLR4-MyD88 BLA: 67*; TLR4 MyD88 cnf: 63*; BLA inh HeLa: 90*

Results for O=C(CNC(=O)c1ccc(Br)cc1)Nc1ccc(Br)cc1C(=O)c1ccccc1 ?
UPR CHOP act: 0; NOD2-RIPK2 inh: -4; CHOP inh: 77*; UPR XBP1 act: 1; TLR4-MyD88 BLA: 1; TLR9-MyD88 inh: 3

What do the screens show for `COC(=O)C1=C(c2ccc(OCc3ccccc3)cc2)C[C@@H]2CC[C@H]1N2C(=O)NCc1ccccc1C(F)(F)F`?
NOD2-RIPK2 inh: -15; TLR9-MyD88 inh: 8

Results for CCCCn1c(O)c(C=NC2CC3CCC2(C)C3(C)C)c(=O)[nH]c1=O (centres undefined) ?
UPR CHOP act: 1; NOD2-RIPK2 inh: -15; CHOP inh: 95*; UPR XBP1 act: 0; TLR4-MyD88 BLA: -5; TLR9-MyD88 inh: -2

How did COc1ccc(-c2nc3ccc(Br)cn3c2CC(=O)N2CCCC2)cc1OC do in these assays?
NOD2-RIPK2 inh: -8

What do the screens show for `Cc1ccc(OP(=O)(NC(C)c2ccccc2)Oc2ccc(C)cc2)cc1` (centres undefined)?
UPR CHOP act: -1; NOD2-RIPK2 inh: 11; CHOP inh: 77*; UPR XBP1 act: -2; TLR4-MyD88 BLA: -15; TLR9-MyD88 inh: -1

High-throughput results: PubChem BioAssay, several laboratories
